Reference: article PMC2720137 (Cancer cell, 2008)

Key:
[1] = biological target: Myc-tagged p110α-H1047R I800L (Homo sapiens, UniProt P42336, H1047R/I800L); assay: In vitro PI3K assay, I800L mutant; type: biochemical; settings: I800L vs p110α-H1047R, 10 μM ATP
[2] = test system: MCF10A cells expressing p110α-H1047R I800L; assay: MCF10A EGF-independent growth; type: cell-based, human; settings: media lacking EGF, Alamar Blue
How it was run: (§1)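 MCF10A cells were retrovirally transduced with pMIG p110α-H1047R mutants (IRES-GFP) after EcoR nucleofection, then FACS-sorted to >95% GFP+. Cells were seeded at 2 × 10^3 per 96-well in growth medium, and after 2 days switched to EGF-free medium with PI3K inhibitors (DMSO stocks 1:1000). Every 2 days: resazurin (120 µg/ml stock, 1:20) added for 2 h at 37°C plus 15 min RT, fluorescence read at ex 520/em 590 nm, and medium refreshed. Mean ± SEM.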

[3] = test system: MCF10A cells expressing p110α-H1047R I800M; assay: MCF10A EGF-independent growth; type: cell-based, human; settings: media lacking EGF, Alamar Blue
How it was run: as §1

[4] = test system: MCF10A cells expressing p110α-H1047R L814C; assay: MCF10A EGF-independent growth; type: cell-based, human; settings: media lacking EGF, Alamar Blue
How it was run: as §1

[5] = test system: phospho-Akt (Thr308, Ser473) in I800L MCF10A cells; assay: Phospho-Akt western blot, I800L MCF10A cell line; type: cell-based, human; settings: for resistance of phospho-Akt levels: 1 hour treatment, serial dilutions; for change in inhibitor sensitivity of phospho-308 Akt: seen in phospho-308 Akt but not phospho-473
[6] = test system: phospho-Akt (Thr308, Ser473) in I800M MCF10A cells; assay: Phospho-Akt western blot, I800M MCF10A cell line; type: cell-based, human; settings: 1 hour treatment, serial dilutions
[7] = test system: phospho-Akt (Thr308, Ser473) in L814C MCF10A cells; assay: Phospho-Akt western blot, L814C MCF10A cell line; type: cell-based, human; settings: 1 hour treatment, serial dilutions
[8] = test system: YRP1-pURA3-2μ-GAL1-p110αH1047R-CAAX; assay: Reverse halo assay; type: cell-based, S. cerevisiae; settings: 10 μl of a 10 mM DMSO stock spotted on cellulose disc, SD −URA +Galactose
[9] = test system: p110α; settings: ref Brunn et al., 1996; Vlahos et al., 1994; cited from earlier work
[10] = test system: S. cerevisiae overexpressing membrane-localized p110α; settings: ref Rodriguez-Escudero et al., 2005; cited from earlier work
[11] = test system: drug-permeablized YRP1 strain expressing p110α-CAAX; assay: Rescue of PI3K-induced growth inhibition, yeast serial dilutions; type: cell-based, S. cerevisiae; settings: 5 μM PI-103, galactose
[12] = test system: wild-type AFS92 strain expressing p110α-CAAX; assay: as above; type: cell-based, S. cerevisiae; settings: 5 μM PI-103, galactose
[13] = test system: Myc-tagged p110α-H1047R I800M; type: biochemical, human; settings: I800M vs p110α-H1047R, 10 μM ATP
[14] = test system: phospho-Akt in p110α-expressing MCF10A cell lines; type: cell-based, human; settings: 30 μM PI-103, 1 hour, after 24 hours EGF starvation, all cell lines
How it was run: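 GFP-sorted MCF10A lines transduced with p110α mutants, at 40-70% confluence, were starved 24 h in MCF10A medium lacking EGF and insulin. They were then given normal growth medium and/or inhibitor (DMSO control) for 60 min. Cells were lysed in PI3K lysis buffer (50 mM Tris pH 7.4, 300 mM NaCl, 1% Triton X-100, phosphatase/protease inhibitors) and western blotted for phospho-Akt.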

[15] = test system: Myc-tagged p110α-H1047R L814C; type: biochemical, human; settings: L814C vs p110α-H1047R, 10 μM ATP
[16] = test system: PI4KIIIβ with the mutation corresponding to Y836M; settings: ref Balla et al., 2008; cited from earlier work

Myc-tagged p110α-H1047R I800L, sequence (P42336 whole entry I800L/H1047R): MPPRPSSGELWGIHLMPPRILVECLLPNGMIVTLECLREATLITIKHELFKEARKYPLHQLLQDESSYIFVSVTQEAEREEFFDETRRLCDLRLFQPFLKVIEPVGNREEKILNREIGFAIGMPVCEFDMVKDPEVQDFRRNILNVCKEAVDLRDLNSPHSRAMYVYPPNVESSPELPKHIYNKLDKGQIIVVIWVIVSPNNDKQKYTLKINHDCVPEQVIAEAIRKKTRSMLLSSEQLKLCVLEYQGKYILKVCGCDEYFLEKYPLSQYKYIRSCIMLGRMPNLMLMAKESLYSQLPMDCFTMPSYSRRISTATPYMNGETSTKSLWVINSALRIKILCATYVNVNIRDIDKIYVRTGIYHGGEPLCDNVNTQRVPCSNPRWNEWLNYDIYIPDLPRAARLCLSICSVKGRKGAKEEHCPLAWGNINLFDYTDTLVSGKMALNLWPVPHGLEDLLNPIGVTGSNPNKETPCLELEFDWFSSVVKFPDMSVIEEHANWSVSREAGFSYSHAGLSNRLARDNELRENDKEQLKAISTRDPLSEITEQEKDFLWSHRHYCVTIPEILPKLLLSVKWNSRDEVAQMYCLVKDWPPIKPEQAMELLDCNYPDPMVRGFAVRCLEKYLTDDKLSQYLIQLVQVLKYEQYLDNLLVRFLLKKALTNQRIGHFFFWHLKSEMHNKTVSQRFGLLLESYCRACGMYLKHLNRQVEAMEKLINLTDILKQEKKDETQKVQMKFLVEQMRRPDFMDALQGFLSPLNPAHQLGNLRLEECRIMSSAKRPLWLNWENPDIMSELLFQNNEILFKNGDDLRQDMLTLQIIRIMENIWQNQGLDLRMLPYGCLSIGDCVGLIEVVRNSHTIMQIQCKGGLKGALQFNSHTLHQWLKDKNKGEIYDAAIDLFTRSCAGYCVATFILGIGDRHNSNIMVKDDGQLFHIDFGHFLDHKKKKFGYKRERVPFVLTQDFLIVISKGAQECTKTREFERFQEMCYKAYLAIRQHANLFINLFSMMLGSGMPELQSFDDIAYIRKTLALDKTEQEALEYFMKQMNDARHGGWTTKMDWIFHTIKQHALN

Compound: Cn1c(=O)n(-c2ccc(C(C)(C)C#N)cc2)c2c3cc(-c4cnc5ccccc5c4)ccc3ncc21 [BEZ-235]
- change in inhibitor sensitivity in vitro [1]: sensitized
- inhibitor sensitization of EGF-independent growth [2]: sensitized
- inhibitor resistance of EGF-independent growth [3]: less dramatic
- sensitization of cell growth [4]: minimal or no sensitization
- resistance of phospho-Akt levels [5]: Significant resistance is not observed
- change in inhibitor sensitivity of phospho-308 Akt [5]: sensitization
- resistance of phospho-Akt levels [6]: Significant resistance is not observed
- sensitization of phospho-Akt levels [7]: sensitization is seen

Compound: O=c1cc(N2CCOCC2)oc2c(-c3ccccc3)cccc12 [LY294002, 2-(4-morpholinyl)-8-phenyl-4H-1-benzopyran-4-one]
- growth halo in reverse halo assay [8]: did not produce growth halos
- potency as inhibitor of p110α and other PI3K family members [9]: only a μM inhibitor
- reversal of p110α-induced growth inhibition [10]: partially reversed

Compound: Oc1cccc(-c2nc(N3CCOCC3)c3oc4ncccc4c3n2)c1 [PI-103]
- rescue of PI3K-induced growth inhibition [11]: completely rescues growth
- rescue of PI3K-induced growth inhibition [12]: only partially rescues growth
- decrease in inhibitor potency (mutant IC50 / WT IC50) [1]: 5-10 fold
- decrease in inhibitor potency (mutant IC50 / WT IC50) [13]: 5-10 fold
- inhibitor resistance of EGF-independent growth [2]: less dramatic
- inhibitor resistance of EGF-independent growth [3]: less dramatic
- sensitization of cell growth [4]: minimal or no sensitization
- resistance of phospho-Akt levels [5]: Significant resistance is not observed
- change in inhibitor sensitivity of phospho-308 Akt [5]: Slight resistance
- resistance of phospho-Akt levels [6]: Significant resistance is not observed
- block of phospho-Akt stimulation by EGF-containing media [14]: blocked

Compound: Cc1ccc([N+](=O)[O-])cc1S(=O)(=O)N(C)/N=C/c1cnc2ccc(Br)cn12 [PIK-75]
- growth halo in reverse halo assay [8]: produced only a thin ring of growth

Compound: COc1ccc2c(c1OC)N=C(NC(=O)c1cccnc1)N1CCN=C21 [PIK-90]
- decrease in inhibitor potency (mutant IC50 / WT IC50) [1]: 5-10 fold
- decrease in inhibitor potency (mutant IC50 / WT IC50) [13]: 5-10 fold
- drug sensitization (mutant IC50 / WT IC50) [15]: more than 10 fold
- inhibitor resistance of EGF-independent growth [2]: most pronounced
- inhibitor resistance of EGF-independent growth [3]: most pronounced
- sensitization of cell growth [4]: strong sensitization
- resistance of phospho-Akt levels [5]: approximately 3 fold
- sensitization of phospho-Akt levels [7]: approximately 5 fold

Compound: CC(=O)Nc1nc(C)c(-c2ccc(Cl)c(S(=O)(=O)NCCO)c2)s1 [PIK-93]
- decrease in inhibitor potency (mutant IC50 / WT IC50) [1]: 5-10 fold
- decrease in inhibitor potency (mutant IC50 / WT IC50) [13]: 5-10 fold
- drug sensitization (mutant IC50 / WT IC50) [15]: approximately 100 fold
- inhibitor resistance of EGF-independent growth [2]: most pronounced
- inhibitor resistance of EGF-independent growth [3]: most pronounced
- sensitization of cell growth [4]: strong sensitization
- resistance of phospho-Akt levels [5]: approximately 3 fold
- resistance of phospho-Akt levels [6]: approximately 10 fold
- sensitization of phospho-Akt levels [7]: ~30 fold
- drug resistance of active mutant kinase [16]: resistant

Compound: COC[C@H]1OC(=O)c2coc3c2[C@@]1(C)C1=C(C3=O)[C@@H]2CCC(=O)[C@@]2(C)C[C@H]1OC(C)=O [wortmannin]
- growth halo in reverse halo assay [8]: did not produce growth halos
- drug resistance of active mutant kinase [16]: resistant
